In ChEMBL document CHEMBL5360527, “Synthesis, binding affinity, and inhibitory capacity of cyclodextrin-based multivalent glycan ligands for human galectin-3” (Bioorg Med Chem, 2022):

What was measured:
Galectin-3 [1] = biological target: T1, Galectin-3 (Homo sapiens, UniProt P17931); test: Binding affinity to human galectin 3 assessed as relative affinity by surface plasma resonance analysis
Outline: (§1)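 Recombinant human Gal-3 amine-coupled to a CM5 chip (about 1000 RU) with an ethanolamine reference channel. Analytes were serially diluted in 0.01 M HEPES pH 7.4, 0.15 M NaCl and 0.005% P20, then run at 25 °C and 30 μL/min with 120 s association and 300 s dissociation, followed by 3 M MgCl2 regeneration. EC50 was taken from the fitted binding curve.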

Galectin-3 [2] = biological target: T1, Galectin-3; test: Binding affinity to human galectin 3 by surface plasma resonance analysis; outline: as §1
Galectin-3 [3] = biological target: T1, Galectin-3; test: Inhibition of human galectin 3 binding to human A549 cells incubated for 1 hr; format: cell-based
Outline: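 A549 cells were grown in plates, fixed, and blocked overnight at 4 °C with 3% BSA in PBS. Biotinylated Gal-3 (5 μg/ml), premixed with compound at 3–300 μM, was then added for 1 h at 4 °C. Bound Gal-3 was detected with streptavidin-HRP and TMB, stopped with 1 M HCl, and read at OD450. Percent inhibition came from a Gal-3 standard curve, and EC50 from a five-parameter asymmetric fit.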

Galectin-3 [4] = biological target: T1, Galectin-3; test: Binding affinity to human galectin 3 assessed as relative affinity per sugar unit on cyclodextrin by surface plasma resonance analysis; outline: as §1

T1 sequence (P17931 whole entry): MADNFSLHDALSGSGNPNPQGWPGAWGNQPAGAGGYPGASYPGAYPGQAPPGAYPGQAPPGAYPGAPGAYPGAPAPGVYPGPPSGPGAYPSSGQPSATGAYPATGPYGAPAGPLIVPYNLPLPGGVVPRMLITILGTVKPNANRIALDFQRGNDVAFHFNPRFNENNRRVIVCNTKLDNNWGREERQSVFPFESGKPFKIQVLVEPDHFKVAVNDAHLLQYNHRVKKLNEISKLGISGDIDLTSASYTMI

Compound	relative binding affinity (RBA) (Galectin-3 [1])	EC50 (Galectin-3 [2])	EC50 (Galectin-3 [3])	relative binding affinity (RBA) (Galectin-3 [4])
CC(=O)N[C@H]1[C@@H](OCCOCCOCCN=[N+]=[N-])O[C@H](CO)[C@H](O)[C@@H]1O	< 1.47	–	–	–
O=C(CCc1cn(CCOCCOCCO[C@@H]2O[C@H](CO)[C@@H](O[C@@H]3O[C@H](CO)[C@H](O)[C@H](O)[C@H]3O)[C@H](O)[C@H]2O)nn1)NC[C@H]1O[C@@H]2O[C@H]3[C@H](O)[C@@H](O)[C@@H](O[C@H]4[C@H](O)[C@@H](O)[C@@H](O[C@H]5[C@H](O)[C@@H](O)[C@@H](O[C@H]6[C@H](O)[C@@H](O)[C@@H](O[C@H]7[C@H](O)[C@@H](O)[C@@H](O[C@H]8[C@H](O)[C@@H](O)[C@@H](O[C@H]1[C@H](O)[C@H]2O)O[C@@H]8CNC(=O)CCc1cn(CCOCCOCCO[C@@H]2O[C@H](CO)[C@@H](O[C@@H]8O[C@H](CO)[C@H](O)[C@H](O)[C@H]8O)[C@H](O)[C@H]2O)nn1)O[C@@H]7CNC(=O)CCc1cn(CCOCCOCCO[C@@H]2O[C@H](CO)[C@@H](O[C@@H]7O[C@H](CO)[C@H](O)[C@H](O)[C@H]7O)[C@H](O)[C@H]2O)nn1)O[C@@H]6CNC(=O)CCc1cn(CCOCCOCCO[C@@H]2O[C@H](CO)[C@@H](O[C@@H]6O[C@H](CO)[C@H](O)[C@H](O)[C@H]6O)[C@H](O)[C@H]2O)nn1)O[C@@H]5CNC(=O)CCc1cn(CCOCCOCCO[C@@H]2O[C@H](CO)[C@@H](O[C@@H]5O[C@H](CO)[C@H](O)[C@H](O)[C@H]5O)[C@H](O)[C@H]2O)nn1)O[C@@H]4CNC(=O)CCc1cn(CCOCCOCCO[C@@H]2O[C@H](CO)[C@@H](O[C@@H]4O[C@H](CO)[C@H](O)[C@H](O)[C@H]4O)[C@H](O)[C@H]2O)nn1)O[C@@H]3CNC(=O)CCc1cn(CCOCCOCCO[C@@H]2O[C@H](CO)[C@@H](O[C@@H]3O[C@H](CO)[C@H](O)[C@H](O)[C@H]3O)[C@H](O)[C@H]2O)nn1	58.1	25.3 µM	23.5 µM	8.29
CC(=O)N[C@H]1[C@@H](OCCOCCOCCN=[N+]=[N-])O[C@H](CO)[C@H](O)[C@@H]1O[C@@H]1O[C@H](CO)[C@H](O)[C@H](O)[C@H]1O	< 1.47	–	–	–
[N-]=[N+]=NCCOCCOCCO[C@@H]1O[C@H](CO)[C@@H](O[C@@H]2O[C@H](CO)[C@H](O)[C@H](O)[C@H]2O)[C@H](O)[C@H]1O	< 1.47	–	–	–
CC(=O)N[C@H]1[C@@H](OCCOCCOCCn2cc(CCC(=O)NC[C@H]3O[C@@H]4O[C@H]5[C@H](O)[C@@H](O)[C@@H](O[C@H]6[C@H](O)[C@@H](O)[C@@H](O[C@H]7[C@H](O)[C@@H](O)[C@@H](O[C@H]8[C@H](O)[C@@H](O)[C@@H](O[C@H]9[C@H](O)[C@@H](O)[C@@H](O[C@H]%10[C@H](O)[C@@H](O)[C@@H](O[C@H]3[C@H](O)[C@H]4O)O[C@@H]%10CNC(=O)CCc3cn(CCOCCOCCO[C@H]4O[C@H](CO)[C@H](O)[C@H](O)[C@H]4NC(C)=O)nn3)O[C@@H]9CNC(=O)CCc3cn(CCOCCOCCO[C@H]4O[C@H](CO)[C@H](O)[C@H](O)[C@H]4NC(C)=O)nn3)O[C@@H]8CNC(=O)CCc3cn(CCOCCOCCO[C@H]4O[C@H](CO)[C@H](O)[C@H](O)[C@H]4NC(C)=O)nn3)O[C@@H]7CNC(=O)CCc3cn(CCOCCOCCO[C@H]4O[C@H](CO)[C@H](O)[C@H](O)[C@H]4NC(C)=O)nn3)O[C@@H]6CNC(=O)CCc3cn(CCOCCOCCO[C@H]4O[C@H](CO)[C@H](O)[C@H](O)[C@H]4NC(C)=O)nn3)O[C@@H]5CNC(=O)CCc3cn(CCOCCOCCO[C@H]4O[C@H](CO)[C@H](O)[C@H](O)[C@H]4NC(C)=O)nn3)nn2)O[C@H](CO)[C@H](O)[C@@H]1O	1070	1.37 µM	1.5 µM	153
CC(=O)N[C@H]1[C@@H](OCCOCCOCCn2cc(CCC(=O)NC[C@H]3O[C@@H]4O[C@H]5[C@H](O)[C@@H](O)[C@@H](O[C@H]6[C@H](O)[C@@H](O)[C@@H](O[C@H]7[C@H](O)[C@@H](O)[C@@H](O[C@H]8[C@H](O)[C@@H](O)[C@@H](O[C@H]9[C@H](O)[C@@H](O)[C@@H](O[C@H]%10[C@H](O)[C@@H](O)[C@@H](O[C@H]3[C@H](O)[C@H]4O)O[C@@H]%10CNC(=O)CCc3cn(CCOCCOCCO[C@H]4O[C@H](CO)[C@H](O)[C@H](O[C@@H]%10O[C@H](CO)[C@H](O)[C@H](O)[C@H]%10O)[C@H]4NC(C)=O)nn3)O[C@@H]9CNC(=O)CCc3cn(CCOCCOCCO[C@H]4O[C@H](CO)[C@H](O)[C@H](O[C@@H]9O[C@H](CO)[C@H](O)[C@H](O)[C@H]9O)[C@H]4NC(C)=O)nn3)O[C@@H]8CNC(=O)CCc3cn(CCOCCOCCO[C@H]4O[C@H](CO)[C@H](O)[C@H](O[C@@H]8O[C@H](CO)[C@H](O)[C@H](O)[C@H]8O)[C@H]4NC(C)=O)nn3)O[C@@H]7CNC(=O)CCc3cn(CCOCCOCCO[C@H]4O[C@H](CO)[C@H](O)[C@H](O[C@@H]7O[C@H](CO)[C@H](O)[C@H](O)[C@H]7O)[C@H]4NC(C)=O)nn3)O[C@@H]6CNC(=O)CCc3cn(CCOCCOCCO[C@H]4O[C@H](CO)[C@H](O)[C@H](O[C@@H]6O[C@H](CO)[C@H](O)[C@H](O)[C@H]6O)[C@H]4NC(C)=O)nn3)O[C@@H]5CNC(=O)CCc3cn(CCOCCOCCO[C@H]4O[C@H](CO)[C@H](O)[C@H](O[C@@H]5O[C@H](CO)[C@H](O)[C@H](O)[C@H]5O)[C@H]4NC(C)=O)nn3)nn2)O[C@H](CO)[C@H](O)[C@@H]1OC1O[C@H](CO)[C@H](O)[C@H](O)[C@H]1O (stereo not given in full)	464	3.16 µM	10.5 µM	66.4
